Data set [1] is described as follows: folding enthalpy; higher = less favourable; fluorescence melt of hairpins on a sequencing array, two-state fit. The conditions noted are these: sodium 0.088 M. In a few lines: (§1)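 Melting temperature and folding enthalpy were derived from bootstrapped two-state fits. The fitted temperatures were raised by 9.35 °C to agree with UV melts, and four replicates were combined by inverse variance. The underlying data were Cy3 fluorescence images of library hairpins, with annealed Cy3 and quencher oligos, on a sequenced MiSeq flow cell in 50 mM Na-HEPES pH 8.0, 25 mM NaCl, taken in 2.5 °C steps up to 60 °C, normalised to pre-quench Cy3 and to control constructs.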

Data set [2] is described as follows: melting temperature; fluorescence melt of hairpins on a sequencing array, two-state fit, raised by 9.35 °C to match UV melts. The note with it: sodium 0.088 M. In a few lines: as §1

In the case of GATCTACATCTAGATC ((((((....)))))), the folding enthalpy in data set [1] was -129 kJ/mol. Also, in data set [2], the Tm amounted to 36.8 °C.

With GATCTACCAATAGATC ((((((....)))))), the folding enthalpy in data set [1] is -107 kJ/mol. In addition, the Tm in data set [2] is 38.1 °C.

As for GATCTACCCGTAGATC ((((((....)))))), the folding enthalpy in data set [1] is -176 kJ/mol. The Tm in data set [2] came to 50.8 °C.

For GATCTACCCTAGATC ((((((...)))))), the folding enthalpy in data set [1] is -103 kJ/mol. The Tm in data set [2] is 40.7 °C.

Turning to GATCTACCGGTAGATC ((((((....)))))), the folding enthalpy in data set [1] was -181 kJ/mol. For the same sequence, the Tm in data set [2] came to 53.2 °C.

Consider GATCTACGGTTAGATC ((((((....)))))), for which, in data set [1], the folding enthalpy is -127 kJ/mol. The Tm in data set [2] amounted to 37.8 °C.

Turning to GATCTACGTTAGATC ((((((...)))))), the folding enthalpy in data set [1] is -104 kJ/mol. In addition, the Tm in data set [2] was 38.3 °C.

Turning to GATCTACTACTAGATC ((((((....)))))), the folding enthalpy in data set [1] is -131 kJ/mol. Moreover, the Tm in data set [2] amounted to 37.5 °C.

As to GATCTACTAGTAGATC ((((((....)))))), the folding enthalpy in data set [1] was -196 kJ/mol. The Tm in data set [2] was 51.7 °C.

GATCTACTCCTAGATC ((((((....)))))): the folding enthalpy in data set [1] was -138 kJ/mol. Moreover, the Tm in data set [2] amounted to 39.5 °C.

GATCTAGACTAGATC ((((((...)))))): in data set [1], the folding enthalpy is -153 kJ/mol. The Tm in data set [2] is 40.8 °C.

With GATCTAGATCTAGATC ((((((....)))))), the folding enthalpy in data set [1] was -156 kJ/mol. The Tm in data set [2] turned out to be 47.5 °C.

As to GATCTAGATTTAGATC ((((((....)))))), in data set [1], the folding enthalpy is -119 kJ/mol. The Tm in data set [2] turned out to be 38.4 °C.

As for GATCTAGCATAGATC ((((((...)))))), in data set [1], the folding enthalpy was -153 kJ/mol. In data set [2], the Tm amounted to 50.8 °C.

For the sequence GATCTAGCTTTAGATC ((((((....)))))), the folding enthalpy in data set [1] is -112 kJ/mol. For the same sequence, the Tm in data set [2] came out at 38.8 °C.

With GATCTAGGAAACTAGATC (((((((....))))))), the folding enthalpy in data set [1] is -180 kJ/mol. In data set [2], the Tm turned out to be 51.9 °C.

With GATCTAGGAAACTGGATC ((((.((....)).)))), the folding enthalpy in data set [1] is -142 kJ/mol. Besides, in data set [2], the Tm is 41.8 °C.

GATCTAGGCTAGATC ((((((...)))))): the folding enthalpy in data set [1] was -231 kJ/mol. Also, in data set [2], the Tm was 45.5 °C.

As for GATCTAGGTTTAGATC ((((((....)))))), the folding enthalpy in data set [1] is -119 kJ/mol. Further, the Tm in data set [2] stood at 41.1 °C.

In the case of GATCTAGTCGTAGATC ((((((....)))))), the folding enthalpy in data set [1] is -117 kJ/mol. Besides, in data set [2], the Tm was determined as 44.3 °C.

GATCTAGTCTTAGATC ((((((....)))))): the folding enthalpy in data set [1] was -164 kJ/mol. In addition, the Tm in data set [2] was 45 °C.

Regarding GATCTAGTGCTAGATC ((((((....)))))), the folding enthalpy in data set [1] is -130 kJ/mol. Further, in data set [2], the Tm is 44.3 °C.

For GATCTAGTGTAGATC ((((((...)))))), the folding enthalpy in data set [1] was -111 kJ/mol. Moreover, the Tm in data set [2] was 38.5 °C.

With GATCTAGTTTAGATC ((((((...)))))), the folding enthalpy in data set [1] was -127 kJ/mol. The Tm in data set [2] is 40.7 °C.

As to GATCTATAAGTAGATC ((((((....)))))), the folding enthalpy in data set [1] is -149 kJ/mol. The Tm in data set [2] turned out to be 41.6 °C.

In the case of GATCTATAATTAGATC ((((((....)))))), the folding enthalpy in data set [1] is -107 kJ/mol. Moreover, the Tm in data set [2] is 39.9 °C.

In the case of GATCTATATGTAGATC ((((((....)))))), the folding enthalpy in data set [1] was -148 kJ/mol. Also, the Tm in data set [2] amounted to 45.5 °C.

For GATCTATCACTAGATC ((((((....)))))), in data set [1], the folding enthalpy was -133 kJ/mol. Further, the Tm in data set [2] is 38.6 °C.

For the sequence GATCTATCAGTAGATC ((((((....)))))), the folding enthalpy in data set [1] was -136 kJ/mol. Moreover, the Tm in data set [2] was 40.4 °C.

For the sequence GATCTATGAATAGATC ((((((....)))))), the folding enthalpy in data set [1] was -136 kJ/mol. For the same sequence, the Tm in data set [2] came to 43.2 °C.

In the case of GATCTATGCGTAGATC ((((((....)))))), in data set [1], the folding enthalpy was -173 kJ/mol. In data set [2], the Tm came out at 48.2 °C.

For GATCTATGCTAGATC ((((((...)))))), the folding enthalpy in data set [1] was -98 kJ/mol. In addition, the Tm in data set [2] worked out at 40.4 °C.

Take GATCTATGGTAGATC ((((((...)))))): the folding enthalpy in data set [1] was -121 kJ/mol. Besides, the Tm in data set [2] was 36.9 °C.

GATCTATGTGTAGATC ((((((....)))))): the folding enthalpy in data set [1] was -208 kJ/mol. In data set [2], the Tm is 48 °C.

In the case of GATCTATTAGTAGATC ((((((....)))))), in data set [1], the folding enthalpy was -141 kJ/mol. The Tm in data set [2] is 44.4 °C.

GATCTATTATAGATC ((((((...)))))): in data set [1], the folding enthalpy was -140 kJ/mol. For the same sequence, the Tm in data set [2] stood at 41.9 °C.

With GATCTATTCATAGATC ((((((....)))))), the folding enthalpy in data set [1] was -150 kJ/mol. Besides, in data set [2], the Tm turned out to be 49.9 °C.

For GATCTATTCCTAGATC ((((((....)))))), in data set [1], the folding enthalpy was -125 kJ/mol. The Tm in data set [2] worked out at 40.4 °C.

On to GATCTATTGGTAGATC ((((((....)))))), for which the folding enthalpy in data set [1] is -127 kJ/mol. For the same sequence, in data set [2], the Tm worked out at 44.2 °C.

On to GATCTATTGTTAGATC ((((((....)))))), for which the folding enthalpy in data set [1] was -150 kJ/mol. Besides, the Tm in data set [2] amounted to 42.5 °C.

Take GATCTATTTTAGATC ((((((...)))))): in data set [1], the folding enthalpy is -137 kJ/mol. Besides, the Tm in data set [2] was 41.7 °C.

In the case of GATCTCAAAGAGATC ((((((...)))))), the folding enthalpy in data set [1] was -157 kJ/mol. The Tm in data set [2] worked out at 55.2 °C.

GATCTCAACAGAGATC ((((((....)))))): the folding enthalpy in data set [1] was -185 kJ/mol. In data set [2], the Tm came out at 54.9 °C.

Turning to GATCTCAATAGAGATC ((((((....)))))), the folding enthalpy in data set [1] is -161 kJ/mol. In addition, the Tm in data set [2] is 53.3 °C.

As for GATCTCAATCGAGATC ((((((....)))))), the folding enthalpy in data set [1] was -183 kJ/mol. The Tm in data set [2] came out at 52.2 °C.

As to GATCTCAATTGAGATC ((((((....)))))), the folding enthalpy in data set [1] was -159 kJ/mol. Also, in data set [2], the Tm worked out at 53.1 °C.

In the case of GATCTCACAGGAGATC ((((((....)))))), the folding enthalpy in data set [1] is -142 kJ/mol. The Tm in data set [2] was found to be 51.7 °C.

Take GATCTCACCGAGATC ((((((...)))))): the folding enthalpy in data set [1] was -153 kJ/mol. Moreover, in data set [2], the Tm came out at 55.2 °C.

Consider GATCTCACGAGAGATC ((((((....)))))), for which the folding enthalpy in data set [1] was -165 kJ/mol. The Tm in data set [2] amounted to 52.3 °C.

Turning to GATCTCACGCGAGATC ((((((....)))))), in data set [1], the folding enthalpy was -174 kJ/mol. In data set [2], the Tm stood at 52.7 °C.

For the sequence GATCTCAGGTGAGATC ((((((....)))))), the folding enthalpy in data set [1] was -135 kJ/mol. Also, in data set [2], the Tm was 53.6 °C.

For GATCTCATACGAGATC ((((((....)))))), the folding enthalpy in data set [1] is -158 kJ/mol. In data set [2], the Tm was 52.6 °C.

As for GATCTCCAACGAGATC ((((((....)))))), the folding enthalpy in data set [1] was -164 kJ/mol. In data set [2], the Tm turned out to be 49.8 °C.

Take GATCTCCACTGAGATC ((((((....)))))): the folding enthalpy in data set [1] was -170 kJ/mol. The Tm in data set [2] came out at 51.7 °C.

For the sequence GATCTCCAGCGAGATC ((((((....)))))), the folding enthalpy in data set [1] is -128 kJ/mol. Besides, in data set [2], the Tm was 50 °C.

Take GATCTCCCACGAGATC ((((((....)))))): the folding enthalpy in data set [1] is -169 kJ/mol. Further, the Tm in data set [2] is 50.5 °C.

Turning to GATCTCCCGAAAGGGATC (((..(((....)))))), in data set [1], the folding enthalpy was -38.5 kJ/mol. Also, the Tm in data set [2] is 29.6 °C.
